# Measurements: ChEMBL document CHEMBL3813658, “Texas Native Plants Yield Compounds with Cytotoxic Activities against Prostate Cancer Cells” (J Nat Prod, 2016)
# Activity calls are given as the source filed them. The calls are words filed in the database; no cut-off is given here.
# Key:
# [1] = Antiproliferative activity against human PC3 cells after 48 hrs by sulforhodamine B assay; format: functional, cell-based; conditions: PC-3, 48 h
# [2] = Antiproliferative activity against human DU145 cells after 48 hrs by sulforhodamine B assay; format: functional, cell-based; conditions: DU-145, 48 h
# Summary of the method: (§1)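 Sulforhodamine B assay. DU 145 cells in IMEM/10% FBS and PC-3 cells in RPMI-1640/10% FBS, both kept at 37 °C with 5% CO2, seeded at predetermined densities and left to adhere overnight. Cells exposed 48 h to a concentration range or DMSO vehicle, then TCA-fixed and SRB-stained. Bound dye dissolved in Tris and read at 560 nm.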
# [3] = Cell cycle arrest in human DU145 cells assessed as accumulation at G0/G1 phase at 5 times antiproliferative IC50 after 16 to 23 hrs by propidium iodide staining based flow cytometry (reference value: 50.4 +/- […]%); format: functional; conditions: DU-145
# [4] = test system: DU-145; assay: Ratio of IC50 for human PC3 cells to IC50 for human DU145 cells; format: functional
# [5] = Cytotoxicity against human PC3 cells assessed as reduction in cell density at 61.7 uM after 48 hrs by sulforhodamine B assay relative to control; format: functional; conditions: PC-3, 48 h; summary of the method: as §1
# [6] = Cytotoxicity against human DU145 cells assessed as reduction in cell density at 61.7 uM after 48 hrs by sulforhodamine B assay relative to control; format: functional; conditions: DU-145, 48 h; summary of the method: as §1
# [7] = (§2) Inhibition of colony formation in human DU145 cells at antiproliferative IC90 incubated for 4 hrs followed by compound washout measured after 7 to 9 days by crystal violet staining based clonogenic assay relative to control; format: functional, DU-145
# Summary of the method: (§3)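 DU 145 cells plated at 150 per 60 mm plate and left to adhere about 24 h. Cells treated 4 h at the IC90 concentration, washed with fresh medium, then grown 7−9 days drug-free. Colonies stained with 0.5% crystal violet in 20% methanol, counted by imaging, and compared with vehicle-treated controls.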
# [8] = Cell cycle arrest in human DU145 cells assessed as accumulation at S phase at 5 times antiproliferative IC50 after 16 to 23 hrs by propidium iodide staining based flow cytometry (reference value: 27.8 +/- 1%); format: functional; conditions: DU-145
# Summary of the method: (§4)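 Cells harvested on ice, stained with Krishan's reagent (propidium iodide), and DNA content read by flow cytometry. Phase percentages derived from DNA histograms. n = 2–3 per compound, n = 5 for vehicle; error bars are SEM.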
# [9] = Cell cycle arrest in human DU145 cells assessed as accumulation at G2/M phase at 5 times antiproliferative IC50 after 16 to 23 hrs by propidium iodide staining based flow cytometry (reference value: 21.8 +/- 1.5%); format: functional; conditions: DU-145; summary of the method: as §4
# [10] = test system: DU-145; assay: Disruption of mitotic spindle in human DU145 cells assessed as elongated and curved morphology at 2 times antiproliferative IC50 after 16 to 18 hrs by DAPI staining based immunofluorescence microscopy; format: functional, cell-based
# Summary of the method: (§5)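 Cells fixed in ice-cold methanol, then stained with anti-β-tubulin and FITC secondary antibody; DNA stained with DAPI. Spindle morphology, metaphase DNA alignment and interphase microtubules assessed by fluorescence microscopy.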
# [11] = test system: DU-145; assay: Disruption of mitotic spindle in human DU145 cells assessed as incorrect alignment of DNA at metaphase at 2 times antiproliferative IC50 after 16 to 18 hrs by DAPI staining based immunofluorescence microscopy; format: functional, cell-based; summary of the method: as §5
# [12] = molecular target: T1, Tubulin (Sus scrofa) (UniProt P02554+P02550); assay: Induction of porcine brain tubulin polymerization at 2 uM incubated for 1 hr by turbidimetric assay
# Summary of the method: (§6)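 Purified porcine brain tubulin (2 mg/mL) in GPEM buffer with 1 mM GTP, polymerized for 1 h at 37 °C with 1% DMSO vehicle or compound at 2 or 20 μM. Turbidity followed as absorbance at 340 nm; initial rate and total polymer assessed.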
# [13] = molecular target: T1, Tubulin (Sus scrofa); assay: Induction of porcine brain tubulin polymerization at 20 uM incubated for 1 hr by turbidimetric assay; summary of the method: as §6
# [14] = molecular target: T1, Tubulin (Sus scrofa); assay: Effect on total porcine brain tubulin polymer level at 20 uM incubated for 1 hr by turbidimetric assay; summary of the method: as §6
# [15] = Cytotoxicity against human DU145 cells assessed as reduction in cell density at 61.3 uM after 48 hrs by sulforhodamine B assay relative to control; format: functional; conditions: DU-145, 48 h; summary of the method: as §1
# [16] = Cytotoxicity against human PC3 cells assessed as reduction in cell density after 48 hrs by sulforhodamine B assay relative to control; format: functional, PC-3; summary of the method: as §1
# [17] = Cytotoxicity against human DU145 cells assessed as reduction in cell density after 48 hrs by sulforhodamine B assay relative to control; format: functional, DU-145; summary of the method: as §1
# [18] = test system: DU-145; assay: Disruption of mitotic spindle in human DU145 cells assessed as elongated and curved morphology at 5 times antiproliferative IC50 after 16 to 18 hrs by DAPI staining based immunofluorescence microscopy; format: functional, cell-based; summary of the method: as §5
# [19] = test system: DU-145; assay: Disruption of mitotic spindle in human DU145 cells assessed as incorrect alignment of DNA at metaphase at 5 times antiproliferative IC50 after 16 to 18 hrs by DAPI staining based immunofluorescence microscopy; format: functional, cell-based; summary of the method: as §5
# [20] = molecular target: T2, Mitogen-activated protein kinase; ERK1/ERK2 (Homo sapiens) (UniProt P27361+P28482); assay: Activation of ERK1/2 in human DU145 cells assessed as increase in phosphorylation at Thr202/Tyr204 residue at antiproliferative IC90 after 4 hrs by fluorescence based intracellular signaling array method; format: cell-based; conditions: DU-145
# Summary of the method: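 PathScan intracellular signaling array with fluorescent read-out. DU 145 cells treated for 4 h; lysates made with cell extraction buffer plus protease inhibitors, as for Western blots. Phospho-Erk1/2 at Thr202/Tyr204 scored.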
# [21] = molecular target: T2, Mitogen-activated protein kinase; ERK1/ERK2 (Homo sapiens); assay: Increase in ERK1/2 phosphorylation in human DU145 cells at antiproliferative IC90 after 2 to 18 hrs by Western blot analysis; format: cell-based; conditions: DU-145
# Summary of the method: (§7)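 Equal protein run on SDS-PAGE and blotted to membrane. Probed with phospho-p44/42 and total p44/42 antibodies (1:1000) and HRP secondaries (1:5000), then quantified by densitometry.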
# [22] = molecular target: T2, Mitogen-activated protein kinase; ERK1/ERK2 (Homo sapiens); assay: Increase in ERK1/2 phosphorylation in human DU145 cells at antiproliferative IC90 up to 2 hrs by Western blot analysis; format: cell-based; conditions: DU-145; summary of the method: as §7
# [23] = Cytotoxicity against human PC3 cells assessed as reduction in cell density at 12.5 uM after 48 hrs by sulforhodamine B assay relative to control; format: functional; conditions: PC-3, 48 h; summary of the method: as §1
# [24] = Cytotoxicity against human DU145 cells assessed as reduction in cell density at 12.5 uM after 48 hrs by sulforhodamine B assay relative to control; format: functional; conditions: DU-145, 48 h; summary of the method: as §1
# [25] = test system: DU-145; assay: as §2; format: functional; summary of the method: as §3
# [26] = test system: DU-145; assay: Effect on interphase microtubule in human DU145 cells at 5 times antiproliferative IC50 after 16 to 18 hrs by DAPI staining based immunofluorescence microscopy; format: functional, cell-based; summary of the method: as §5
# T1 sequence (P02550 whole entry, looked up): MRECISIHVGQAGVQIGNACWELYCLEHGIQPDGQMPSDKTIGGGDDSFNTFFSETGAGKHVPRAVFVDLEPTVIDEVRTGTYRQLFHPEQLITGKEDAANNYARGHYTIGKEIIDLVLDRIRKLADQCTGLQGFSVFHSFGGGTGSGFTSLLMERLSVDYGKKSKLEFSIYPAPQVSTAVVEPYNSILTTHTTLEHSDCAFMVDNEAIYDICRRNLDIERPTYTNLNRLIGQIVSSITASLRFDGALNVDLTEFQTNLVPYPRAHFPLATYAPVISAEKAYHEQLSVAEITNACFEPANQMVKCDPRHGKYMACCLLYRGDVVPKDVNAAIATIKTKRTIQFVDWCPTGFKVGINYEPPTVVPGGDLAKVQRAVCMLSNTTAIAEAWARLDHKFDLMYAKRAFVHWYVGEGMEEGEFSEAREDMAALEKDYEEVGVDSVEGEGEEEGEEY
# T1 sequence (P02554 whole entry, looked up): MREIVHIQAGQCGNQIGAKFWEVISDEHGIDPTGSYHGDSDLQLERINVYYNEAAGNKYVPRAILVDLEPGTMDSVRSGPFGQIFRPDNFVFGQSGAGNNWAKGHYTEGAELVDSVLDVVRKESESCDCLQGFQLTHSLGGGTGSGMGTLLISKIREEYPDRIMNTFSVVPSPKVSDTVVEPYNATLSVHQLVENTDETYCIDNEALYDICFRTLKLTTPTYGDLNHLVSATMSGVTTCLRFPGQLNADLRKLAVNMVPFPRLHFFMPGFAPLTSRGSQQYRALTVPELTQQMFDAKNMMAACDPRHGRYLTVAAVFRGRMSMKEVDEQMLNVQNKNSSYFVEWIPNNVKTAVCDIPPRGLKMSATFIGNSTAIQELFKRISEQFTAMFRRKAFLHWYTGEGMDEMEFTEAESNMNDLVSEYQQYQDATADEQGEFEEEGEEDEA
# T2 sequence (P27361 whole entry, looked up): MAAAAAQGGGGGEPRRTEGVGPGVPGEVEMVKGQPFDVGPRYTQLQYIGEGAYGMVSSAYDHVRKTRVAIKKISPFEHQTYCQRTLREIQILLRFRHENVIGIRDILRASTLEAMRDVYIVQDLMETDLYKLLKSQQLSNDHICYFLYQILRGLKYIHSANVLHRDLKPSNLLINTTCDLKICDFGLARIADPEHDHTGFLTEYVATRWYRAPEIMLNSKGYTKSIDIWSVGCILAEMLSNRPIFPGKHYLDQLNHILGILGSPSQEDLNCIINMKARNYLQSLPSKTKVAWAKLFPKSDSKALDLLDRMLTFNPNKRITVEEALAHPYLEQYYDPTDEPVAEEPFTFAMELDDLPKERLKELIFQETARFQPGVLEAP
# T2 sequence (P28482 whole entry, looked up): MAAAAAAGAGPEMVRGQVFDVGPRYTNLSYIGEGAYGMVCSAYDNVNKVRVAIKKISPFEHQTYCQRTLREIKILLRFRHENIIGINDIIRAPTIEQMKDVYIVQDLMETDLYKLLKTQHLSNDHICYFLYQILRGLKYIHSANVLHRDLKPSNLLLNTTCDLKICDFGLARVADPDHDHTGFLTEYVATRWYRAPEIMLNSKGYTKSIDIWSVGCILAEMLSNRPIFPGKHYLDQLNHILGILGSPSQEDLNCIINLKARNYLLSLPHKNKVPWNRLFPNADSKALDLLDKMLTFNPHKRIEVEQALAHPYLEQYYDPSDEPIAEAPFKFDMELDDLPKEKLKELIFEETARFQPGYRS
SMILES,Activity [12],Activity [13],Activity [20],Activity [21],IC50 [1],IC50 [2],Activity [3],Ratio IC50 [4],inhibition (INH) [7],Activity [8],Activity [9],inhibition (INH) [16],inhibition (INH) [17],Activity [18],Activity [19],other results
CC(C)(O)C(O)Cc1c(O)ccc(C(=O)/C=C/c2ccccc2)c1O (stereo not drawn),–,–,–,–,35 µM,25.5 µM,–,1.4,–,–,–,–,–,–,–,inhibition at 61.3 µM [15]: 46%
C=C(C)C(=O)O[C@H]1C/C(C=O)=C\CC/C(C)=C/[C@H]2OC(=O)C(=C)[C@H]12,inactive,inactive,Active,inactive,3 µM,1.8 µM,46.4%,1.7,98%,27.2%,26.4%,20%,20%,Active,Active,Activity [22]: Active
CC(=O)O[C@H]1C(=O)[C@@]2(C)[C@H]([C@H](OC(=O)c3ccccc3)[C@]3(O)C[C@H](OC(=O)[C@H](O)[C@@H](NC(=O)c4ccccc4)c4ccccc4)C(C)=C1C3(C)C)[C@]1(OC(C)=O)CO[C@@H]1C[C@@H]2O [PACLITAXEL],–,–,–,–,–,0.0038 µM,–,–,–,–,–,–,–,–,–,–

# Continued, in another order:
Activity [12],Activity [13],Activity [20],Activity [21],SMILES,IC50 [1],IC50 [2],Activity [3],Ratio IC50 [4],inhibition (INH) [7],Activity [8],Activity [9],inhibition (INH) [16],inhibition (INH) [17],Activity [18],Activity [19],other results
inactive,Active,–,–,C=C(C)C(O)Cc1c(O)ccc(C(=O)/C=C/c2ccccc2)c1O (stereo not drawn),11 µM,7 µM,37.8%,1.6,44%,28.8%,33.4%,–,–,–,–,inhibition at 61.7 µM [5]: 84%; inhibition at 61.7 µM [6]: 84%; Activity [10]: Active; Activity [11]: Active; Activity [14]: inactive
inactive,inactive,Active,Active,C=C1C(=O)O[C@H]2C/C(COC(=O)C(C)C)=C/CC[C@]3(C)O[C@H]3[C@@H](O)[C@H]12,4.7 µM,1.7 µM,34.4%,2.8,42%,31.2%,34.5%,30%,20%,Active,Active,–
–,–,Active,inactive,CC(C)[C@@H]1CC[C@@]2(C)CCC[C@@](C)(O)[C@@H]2[C@@H]1OC(=O)/C=C/c1ccc(O)cc1,4 µM,5.2 µM,51.5%,0.77,–,24.9%,23.5%,–,–,inactive,–,inhibition at 12.5 µM [23]: 84%; inhibition at 12.5 µM [24]: 84%; inhibition [25]: inactive; Activity [26]: inactive
inactive,inactive,Active,–,C=C(C)C(=O)OC/C1=C\CC[C@]2(C)O[C@H]2[C@@H](O)[C@@H]2C(=C)C(=O)O[C@H]2C1,12 µM,3.7 µM,32.8%,3.2,23%,32.7%,34.5%,30%,20%,Active,Active,Activity [22]: Active
